Measurements: ChEMBL document CHEMBL3596120, “Discovery of natural alkaloid bouchardatine as a novel inhibitor of adipogenesis/lipogenesis in 3T3-L1 adipocytes” (Bioorg Med Chem, 2015)
Active and inactive are the calls of the source. The rule behind the calls is not given here.

Experiments:
3T3-L1 [1] = assay: Inhibition of adipogenesis in mouse 3T3L1 cells assessed as reduction in triglyceride content at 25 uM treated on day 0 to 6 by oil Red-O staining based microscopy; format: functional, cell-based
In short: (§1)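 After 3T3-L1 differentiation (IBMX/dexamethasone/insulin induction, insulin, then basal medium), cells were PBS-washed and fixed in 4% formalin for 60 min. Stained with filtered Oil Red O for 30 min at room temperature and imaged at 40× objective. Dye eluted with isopropanol and read at 510 nm. Three independent experiments.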

[2] = Reduction in PPARgamma mRNA expression in mouse 3T3L1 cells at 1 to 50 uM after 72 hrs by RT-PCR method; format: functional, cell-based; details: 3T3-L1
In short: (§2)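 3T3-L1 preadipocytes grown in DMEM with 10% FBS at 37 °C under 5% CO2. Differentiation starts 2 days post-confluence (day 0) with IBMX, 100 ng/mL dexamethasone and insulin for 3 d, then insulin in 10% FBS/DMEM for 3 d, then basic medium for 3 d. Compound is added on day 0 and renewed at day 3. Vehicle control receives the same volume of DMSO.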

3T3-L1 [3] = assay: Increase in AMPKalpha Thr172 phosphorylation in mouse 3T3L1 cells at 1 to 50 uM after 9 days by Western blot method; format: cell-based
In short: (§3)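 Mouse 3T3-L1 cells taken through the differentiation protocol, with compound or DMSO vehicle given from day 0 and renewed at day 3. Cells lysed on ice for 0.5 h in RIPA with PMSF, Na3VO4, NaF and protease inhibitors, then centrifuged at 12,000g. Lysates run on 12% SDS-PAGE and transferred to PVDF. Blots probed overnight at 4 °C and detected with HRP secondary. Bands quantified by optical density against GAPDH. Three independent experiments.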

[4] = Reduction in C/EBPalpha mRNA expression in mouse 3T3L1 cells at 1 to 50 uM after 72 hrs by RT-PCR method; format: functional, cell-based; details: 3T3-L1
[5] = Reduction in SREBP-1c protein expression in mouse 3T3L1 cells at 1 to 50 uM by Western blot method; format: functional, cell-based; details: 3T3-L1; in short: as §2
[6] = Reduction in C/EBPalpha protein expression in mouse 3T3L1 cells at 1 to 50 uM by Western blot method; format: functional, cell-based; details: 3T3-L1; in short: as §3
3T3-L1 [7] = assay: Activation of AMPK in mouse 3T3L1 cells assessed as increase in ACC Ser79 phosphorylation at 1 to 50 uM after 9 days by Western blot method; format: cell-based; in short: as §3
[8] = Reduction in PPARgamma protein expression in mouse 3T3L1 cells at 1 to 50 uM by Western blot method; format: functional, cell-based; details: 3T3-L1; in short: as §2
3T3-L1 [9] = assay: Inhibition of adipogenesis in mouse 3T3L1 cells assessed as reduction in triglyceride content at 25 uM treated on day 3 to 6 by colorimetric assay; format: functional; details: 3T3-L1, 72 h
[10] = Reduction in SREBP-1c mRNA expression in mouse 3T3L1 cells at 1 to 50 uM after 72 hrs by RT-PCR method; format: functional, cell-based; details: 3T3-L1; in short: as §2
[11] = Reduction in C/EBPalpha mRNA expression in mouse 3T3L1 cells at 25 uM by RT-PCR method; format: functional, cell-based; details: 3T3-L1, TDE = time-dependent effect
[12] = Reduction in C/EBPalpha protein expression in mouse 3T3L1 cells at 25 uM after 3 days by Western blot method; format: functional, cell-based; details: 3T3-L1; in short: as §2
3T3-L1 [13] = assay: Inhibition of adipogenesis in mouse 3T3L1 cells assessed as reduction in lipid content at 25 uM by colorimetric assay; format: functional
[14] = Reduction in SCD1 protein expression in mouse 3T3L1 cells at 25 uM after 9 days by Western blot method; details: 3T3-L1
[15] = Reduction in PPARgamma protein expression in mouse 3T3L1 cells at 25 uM after 3 days by Western blot method; format: functional, cell-based; details: 3T3-L1; in short: as §2
3T3-L1 [16] = assay: Inhibition of adipogenesis in mouse 3T3L1 cells assessed as reduction in triglyceride content at 25 uM treated on day 0 to 3 by oil Red-O staining based microscopy; format: functional, cell-based; in short: as §1
HepG2 = assay: Cytotoxicity against human HepG2 cells at 1 to 100 uM by MTT assay; format: cell-based; details: hepg2, 100 µM
In short: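 HepG2 cells seeded at 7 × 10^3 cells/well. After 24 h, treated with 1, 10, 25, 50 or 100 µM; DMSO vehicle control. After the set time, MTT at 0.5 mg/mL was added for 4 h at 37 °C. Formazan dissolved in DMSO and read at 490 nm. Run in triplicate.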

3T3-L1 [17] = assay: Inhibition of adipogenesis in mouse 3T3L1 cells assessed as reduction in triglyceride content at 25 uM treated on day 3 to 9 by oil Red-O staining based microscopy; format: functional, cell-based; in short: as §1
3T3-L1 [18] = assay: Increase in AMPKalpha Thr172 phosphorylation in mouse 3T3L1 cells at 25 uM by Western blot method; format: cell-based; details: TDE = time-dependent effect
3T3-L1 [19] = assay: Inhibition of adipogenesis in mouse 3T3L1 cells assessed as reduction in triglyceride content at 25 uM treated on day 6 to 9 by oil Red-O staining based microscopy; format: functional, cell-based; in short: as §1
[20] = Reduction in ACC protein expression in mouse 3T3L1 cells at 1 to 50 uM after 9 days by Western blot method; format: functional, cell-based; details: 3T3-L1; in short: as §3
3T3-L1 [21] = assay: Inhibition of adipogenesis in mouse 3T3L1 cells assessed as reduction in triglyceride content at 25 uM treated on day 0 to 9 by oil Red-O staining based microscopy; format: functional, cell-based; in short: as §1
3T3-L1 [22] = assay: Induction of cell cycle arrest in mouse 3T3L1 cells assessed as accumulation at G0/G1 phase at 25 uM after 24 hrs by flow cytometry (reference value: 42%); format: functional
3T3-L1 [23] = assay: Induction of cell cycle arrest in mouse 3T3L1 cells assessed as accumulation at G2/M phase at 25 uM after 24 hrs by flow cytometry (reference value: 29%); format: functional
[24] = Reduction in AMPKbeta protein expression in mouse 3T3L1 cells at 1 to 50 uM after 9 days by Western blot method; format: functional, cell-based; details: 3T3-L1; in short: as §3
[25] = Reduction in C/PPARgamma mRNA expression in mouse 3T3L1 cells at 25 uM by RT-PCR method; format: functional, cell-based; details: 3T3-L1, TDE = time-dependent effect; in short: as §2
[26] = Reduction in AMPKalpha protein expression in mouse 3T3L1 cells at 1 to 50 uM after 9 days by Western blot method; format: functional, cell-based; details: 3T3-L1; in short: as §3

In the case of `O=Cc1c(-c2nc3ccccc3c(=O)[nH]2)[nH]c2ccccc12`, the inhibition (3T3-L1 [1]) is reported as “Active”, the Activity [2] is reported as “Active” and the Activity (3T3-L1 [3]) is reported as “Dose-dependent effect”. The Activity [4] was “Active”, the Activity [5] was “Active” and the Activity [6] was “Active”. The Activity (3T3-L1 [7]) was “Active”, the Activity [8] was “Active” and the inhibition at 25 µM (3T3-L1 [9]) was 30%. For the same compound, the Activity [10] was “Active”, the Activity [11] was “tde” and the Activity [12] was “Active”. The inhibition at 25 µM (3T3-L1 [13]) was 50%, the Activity [14] was “Active” and the Activity [15] was “Active”. For the same compound, the inhibition (3T3-L1 [16]) was “Active”, the Activity (HepG2) was “Non-toxic” and the inhibition (3T3-L1 [17]) was “Active”. The Activity (3T3-L1 [18]) was “tde”, the inhibition (3T3-L1 [19]) was “Active” and the Activity [20] was “Active”. The inhibition (3T3-L1 [21]) was “Active”, the Activity (3T3-L1 [22]) was 40% and the Activity (3T3-L1 [23]) was 57%. For the same compound, the Activity [24] was “Active”, the Activity [25] was “tde” and the Activity [26] was “Active”.
